Two compounds from ChEMBL document CHEMBL1212904, “Discovery of pyrrole-indoline-2-ones as Aurora kinase inhibitors with a different inhibition profile” (J Med Chem, 2010) can be followed below.

What is called inhibition is the relative decrease from the control value, in per cent. Usually IC50 stands for the concentration that gives 50% inhibition.

Experiment [1] deals with T1, Aurora kinase A (Homo sapiens) (UniProt O14965).
T1 sequence (whole entry): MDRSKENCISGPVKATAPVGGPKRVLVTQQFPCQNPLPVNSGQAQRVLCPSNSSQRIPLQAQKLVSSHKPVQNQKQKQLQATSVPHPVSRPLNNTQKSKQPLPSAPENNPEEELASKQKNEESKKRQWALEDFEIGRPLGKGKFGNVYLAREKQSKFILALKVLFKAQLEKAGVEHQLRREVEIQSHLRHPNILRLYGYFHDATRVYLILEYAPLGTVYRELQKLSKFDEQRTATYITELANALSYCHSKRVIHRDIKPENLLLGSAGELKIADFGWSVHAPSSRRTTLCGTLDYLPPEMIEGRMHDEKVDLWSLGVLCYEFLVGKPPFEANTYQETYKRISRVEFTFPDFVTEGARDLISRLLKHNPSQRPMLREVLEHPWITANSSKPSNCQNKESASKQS
Kind of experiment: Inhibition of aurora A in human HCT116 cells assessed as reduction of phosphorylated histone H3 at ser10 level measured at 10 uM after 3 hrs by Western blot analysis. As to conditions: HCT-116. The experiment is classed as cell-based. The gist of the method:
(§1)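 HCT-116 cells were synchronized at G2/M with 200 ng/mL nocodazole for 17 h, then given inhibitor for a further 3.0 h. Cells were PBS-washed, boiled in 2× SDS sample buffer, and run on SDS-PAGE with immunoblotting. Rabbit antibodies detected pT288 Aurora A, total Aurora A, pS10 histone H3 and total H3; β-actin served as loading control.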
On the technique in general: A western blot detects proteins with antibodies after separation by electrophoresis.

For experiment [2], the target named is Mitogen-activated protein kinase kinase kinase kinase 5 (Homo sapiens) (UniProt Q9Y4K4). Kind of experiment: Inhibition of MAP4K5 at 1 uM by KINOMEscan binding assay.
In experiment [3] the target is Rhodopsin kinase GRK7 (Homo sapiens) (UniProt Q8WTQ7). Kind of experiment: Inhibition of GRK7 at 1 uM by KINOMEscan binding assay.
Experiment [4] relates to HCT-116. Kind of experiment: Antiproliferative activity against human HCT116 cells after 72 hrs by [3H]thymidine incorporation assay. The experiment is classed as functional, cell-based.
The target in experiment [5] is T1, Aurora kinase A (Homo sapiens). Kind of experiment: Inhibition of aurora A in human HCT116 cells assessed as reduction of phosphorylated aurora A at Thr288 level measured at 1.25 to 40 uM after 3 hrs by Western blot analysis. To be noted: HCT-116. Type of experiment: cell-based. A digest of the protocol:
as §1

Experiment [6] has as its target Tyrosine-protein kinase JAK2 (Homo sapiens) (UniProt O60674). Kind of experiment: Inhibition of JAK2 at 1 uM by radiometric method.
Experiment [7] deals with Epithelial discoidin domain-containing receptor 1 (Homo sapiens) (UniProt Q08345). Kind of experiment: Inhibition of DDR1 at 1 uM by KINOMEscan binding assay.
For experiment [8], the target named is Tyrosine-protein kinase ABL1 (Homo sapiens) (UniProt P00519). Kind of experiment: Inhibition of ABL1 at 1 uM by radiometric method.
Experiment [9] addresses Cyclin-dependent kinase 2/cyclin A (Homo sapiens) (UniProt P24941+P20248+P78396). Kind of experiment: Inhibition of CDK2/cyclinA at 1 uM by radiometric method. Type of experiment: protein-complex assay.
The target in experiment [10] is Hepatocyte growth factor receptor (Homo sapiens) (UniProt P08581). Kind of experiment: Inhibition of c-Met at 1 uM by radiometric method.
Sequence of Hepatocyte growth factor receptor (Homo sapiens) (P08581 whole entry): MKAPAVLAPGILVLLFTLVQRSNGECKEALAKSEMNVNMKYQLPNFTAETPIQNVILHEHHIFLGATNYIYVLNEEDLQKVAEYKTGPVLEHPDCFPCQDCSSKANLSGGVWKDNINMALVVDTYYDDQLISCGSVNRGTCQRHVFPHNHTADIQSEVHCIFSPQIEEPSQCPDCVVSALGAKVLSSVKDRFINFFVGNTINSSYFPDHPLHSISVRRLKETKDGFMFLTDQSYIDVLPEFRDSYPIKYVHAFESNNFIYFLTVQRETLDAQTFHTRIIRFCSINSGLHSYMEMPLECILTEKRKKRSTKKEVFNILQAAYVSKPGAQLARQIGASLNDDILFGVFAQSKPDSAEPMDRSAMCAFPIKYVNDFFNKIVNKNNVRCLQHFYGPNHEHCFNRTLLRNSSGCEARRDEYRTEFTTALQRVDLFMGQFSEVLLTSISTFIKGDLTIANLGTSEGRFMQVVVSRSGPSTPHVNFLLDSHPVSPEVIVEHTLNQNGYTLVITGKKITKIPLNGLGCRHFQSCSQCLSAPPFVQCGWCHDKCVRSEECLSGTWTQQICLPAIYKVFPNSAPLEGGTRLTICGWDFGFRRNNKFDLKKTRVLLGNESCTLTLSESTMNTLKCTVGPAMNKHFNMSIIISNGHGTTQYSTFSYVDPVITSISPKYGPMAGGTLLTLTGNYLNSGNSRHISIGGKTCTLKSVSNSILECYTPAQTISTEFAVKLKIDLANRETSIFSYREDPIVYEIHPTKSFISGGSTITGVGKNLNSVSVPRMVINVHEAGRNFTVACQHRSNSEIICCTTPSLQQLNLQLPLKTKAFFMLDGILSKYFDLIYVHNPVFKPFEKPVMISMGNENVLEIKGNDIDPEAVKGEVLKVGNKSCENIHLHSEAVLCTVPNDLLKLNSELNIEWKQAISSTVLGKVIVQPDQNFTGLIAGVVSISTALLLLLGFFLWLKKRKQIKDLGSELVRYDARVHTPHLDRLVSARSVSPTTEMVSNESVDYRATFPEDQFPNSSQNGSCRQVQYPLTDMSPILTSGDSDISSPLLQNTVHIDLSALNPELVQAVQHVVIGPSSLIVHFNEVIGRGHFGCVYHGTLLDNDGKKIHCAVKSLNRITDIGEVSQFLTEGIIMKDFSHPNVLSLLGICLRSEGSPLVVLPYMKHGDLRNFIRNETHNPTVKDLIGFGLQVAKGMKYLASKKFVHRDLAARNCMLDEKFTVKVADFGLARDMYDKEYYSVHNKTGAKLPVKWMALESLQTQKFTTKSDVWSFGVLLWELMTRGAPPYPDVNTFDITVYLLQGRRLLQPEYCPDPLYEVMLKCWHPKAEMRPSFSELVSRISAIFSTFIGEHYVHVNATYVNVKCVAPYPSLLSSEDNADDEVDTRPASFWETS
Experiment [11] has as its target High affinity nerve growth factor receptor (Homo sapiens) (UniProt P04629). Kind of experiment: Inhibition of TRK at 1 uM by KINOMEscan binding assay.
Experiment [12] deals with Tyrosine-protein kinase Mer (Homo sapiens) (UniProt Q12866). Kind of experiment: Inhibition of MERTK at 1 uM by KINOMEscan binding assay.
Sequence of Tyrosine-protein kinase Mer (Homo sapiens) (Q12866 whole entry): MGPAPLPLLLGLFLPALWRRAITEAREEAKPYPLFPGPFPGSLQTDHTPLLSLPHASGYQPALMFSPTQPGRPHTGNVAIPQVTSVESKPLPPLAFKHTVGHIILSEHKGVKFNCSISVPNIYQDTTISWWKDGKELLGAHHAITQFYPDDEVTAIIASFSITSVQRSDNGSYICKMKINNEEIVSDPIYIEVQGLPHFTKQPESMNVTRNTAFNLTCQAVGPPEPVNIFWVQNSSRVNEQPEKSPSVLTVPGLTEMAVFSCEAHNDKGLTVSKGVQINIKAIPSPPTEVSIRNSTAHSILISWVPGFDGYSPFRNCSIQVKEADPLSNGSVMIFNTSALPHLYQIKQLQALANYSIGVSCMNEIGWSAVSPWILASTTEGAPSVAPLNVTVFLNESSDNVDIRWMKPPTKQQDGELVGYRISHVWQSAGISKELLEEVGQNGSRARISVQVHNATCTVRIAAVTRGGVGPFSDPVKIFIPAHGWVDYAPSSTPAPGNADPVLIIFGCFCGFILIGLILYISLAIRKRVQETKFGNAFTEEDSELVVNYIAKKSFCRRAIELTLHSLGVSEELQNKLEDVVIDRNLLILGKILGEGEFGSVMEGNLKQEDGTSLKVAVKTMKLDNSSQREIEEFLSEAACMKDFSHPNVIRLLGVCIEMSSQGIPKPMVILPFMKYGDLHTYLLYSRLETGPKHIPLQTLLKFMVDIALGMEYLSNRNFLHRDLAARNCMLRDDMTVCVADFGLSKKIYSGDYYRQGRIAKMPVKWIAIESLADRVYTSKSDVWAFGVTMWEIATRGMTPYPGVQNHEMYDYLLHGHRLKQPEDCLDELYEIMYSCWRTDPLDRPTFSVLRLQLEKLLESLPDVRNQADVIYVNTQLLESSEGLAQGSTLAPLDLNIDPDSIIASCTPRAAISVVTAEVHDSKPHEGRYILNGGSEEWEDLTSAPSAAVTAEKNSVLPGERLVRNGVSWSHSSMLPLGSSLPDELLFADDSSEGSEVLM
Experiment [13] addresses Tyrosine-protein kinase receptor UFO (Homo sapiens) (UniProt P30530). Kind of experiment: Inhibition of AXL at 1 uM by KINOMEscan binding assay.
For experiment [14], the target named is Tyrosine-protein kinase Lck (Homo sapiens) (UniProt P06239). Kind of experiment: Inhibition of LCK at 1 uM by KINOMEscan binding assay.
Sequence of Tyrosine-protein kinase Lck (Homo sapiens) (P06239 2-509 limits assumed): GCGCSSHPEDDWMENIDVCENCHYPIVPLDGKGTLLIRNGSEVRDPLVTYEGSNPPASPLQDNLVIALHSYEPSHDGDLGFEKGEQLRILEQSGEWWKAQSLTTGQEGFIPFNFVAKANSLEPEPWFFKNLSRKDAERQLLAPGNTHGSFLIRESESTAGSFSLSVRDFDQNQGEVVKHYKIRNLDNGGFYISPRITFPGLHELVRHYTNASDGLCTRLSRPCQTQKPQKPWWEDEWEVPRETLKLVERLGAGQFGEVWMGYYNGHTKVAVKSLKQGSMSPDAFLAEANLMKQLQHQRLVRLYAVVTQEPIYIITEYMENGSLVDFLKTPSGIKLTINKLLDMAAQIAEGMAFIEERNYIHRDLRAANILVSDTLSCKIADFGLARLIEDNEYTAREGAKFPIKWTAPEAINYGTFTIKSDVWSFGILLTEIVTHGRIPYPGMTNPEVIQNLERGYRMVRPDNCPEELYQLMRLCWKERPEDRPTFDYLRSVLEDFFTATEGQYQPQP
For experiment [15], the target named is Mast/stem cell growth factor receptor Kit (Homo sapiens, UniProt P10721). Kind of experiment: Inhibition of c-Kit by radiometric method.
For experiment [16], the target named is Serine/threonine-protein kinase B-raf (Homo sapiens) (UniProt P15056). Kind of experiment: Inhibition of b-Raf at 1 uM by radiometric method.
Sequence of Serine/threonine-protein kinase B-raf (Homo sapiens) (P15056 whole entry): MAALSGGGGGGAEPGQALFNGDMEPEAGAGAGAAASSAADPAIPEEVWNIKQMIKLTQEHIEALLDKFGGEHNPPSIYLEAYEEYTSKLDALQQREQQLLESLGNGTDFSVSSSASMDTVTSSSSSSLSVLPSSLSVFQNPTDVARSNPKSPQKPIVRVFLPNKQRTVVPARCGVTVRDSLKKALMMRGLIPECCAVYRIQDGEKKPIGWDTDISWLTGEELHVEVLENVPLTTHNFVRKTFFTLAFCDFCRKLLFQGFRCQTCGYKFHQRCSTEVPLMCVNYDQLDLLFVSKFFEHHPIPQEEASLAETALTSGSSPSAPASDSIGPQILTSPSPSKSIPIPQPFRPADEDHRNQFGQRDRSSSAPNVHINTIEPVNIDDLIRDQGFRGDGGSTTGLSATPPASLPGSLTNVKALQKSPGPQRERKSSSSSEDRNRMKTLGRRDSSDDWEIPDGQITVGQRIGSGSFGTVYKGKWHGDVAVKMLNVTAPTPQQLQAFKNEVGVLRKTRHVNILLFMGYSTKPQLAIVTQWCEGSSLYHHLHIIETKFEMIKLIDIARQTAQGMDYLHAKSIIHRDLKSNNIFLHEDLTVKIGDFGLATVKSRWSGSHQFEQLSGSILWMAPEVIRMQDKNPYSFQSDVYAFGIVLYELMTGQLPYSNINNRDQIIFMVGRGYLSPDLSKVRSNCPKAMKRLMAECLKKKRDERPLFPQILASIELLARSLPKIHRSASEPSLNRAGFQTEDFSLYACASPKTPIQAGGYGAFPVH
The target in experiment [17] is Serine/threonine-protein kinase Chk1 (Homo sapiens) (UniProt O14757). Kind of experiment: Inhibition of CHK1 at 1 uM by radiometric method.
Sequence of Serine/threonine-protein kinase Chk1 (Homo sapiens) (O14757 whole entry): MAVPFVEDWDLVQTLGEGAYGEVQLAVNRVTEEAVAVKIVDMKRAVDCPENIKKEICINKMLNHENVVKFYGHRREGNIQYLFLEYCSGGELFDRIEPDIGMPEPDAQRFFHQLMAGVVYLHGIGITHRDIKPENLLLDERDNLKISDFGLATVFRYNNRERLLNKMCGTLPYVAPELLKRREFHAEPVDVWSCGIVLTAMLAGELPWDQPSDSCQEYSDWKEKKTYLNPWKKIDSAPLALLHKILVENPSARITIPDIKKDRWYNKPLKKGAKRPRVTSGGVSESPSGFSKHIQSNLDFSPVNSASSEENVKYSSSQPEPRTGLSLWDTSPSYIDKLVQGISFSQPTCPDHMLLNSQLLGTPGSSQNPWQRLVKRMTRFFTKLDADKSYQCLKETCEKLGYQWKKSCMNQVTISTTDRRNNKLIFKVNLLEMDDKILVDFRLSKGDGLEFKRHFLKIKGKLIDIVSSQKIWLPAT
In experiment [18] the test system is HCT-116. Kind of experiment: Cell cycle arrest in human HCT116 cells assessed as increase of multinucleated octoploid 8 N DNA at 4 uM after 24 hrs by flow cytometry. The experiment is classed as functional, cell-based. A digest of the protocol: (§2)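 HCT-116 cells exposed to 4 μM for 24 h, then trypsinized, PBS-washed, fixed in ice-cold 70% ethanol at -20 °C overnight. Cells were washed twice in PBS and stained 30 min in PBS with 2 μg/mL RNase A and 5 μg/mL propidium iodide. DNA content was read by flow cytometry to score 4 N and ≥8 N populations.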
(Flow cytometry measures light scatter and fluorescence of single cells or particles in a stream.)

A further experiment relates to HeLa. Kind of experiment: Antiproliferative activity against human HeLa cells after 72 hrs by cell titer 96 assay. Type of experiment: functional, cell-based.
Experiment [19] concerns the target Vascular endothelial growth factor receptor 2 (Homo sapiens, UniProt P35968). Kind of experiment: Inhibition of VEGFR2 by radiometric method.
In experiment [20] the test system is HCT-116. Kind of experiment: Cell cycle arrest in human HCT116 cells assessed as increase of tetraploid 4N DNA at 4 uM after 24 hrs by flow cytometry. The experiment is classed as functional, cell-based. The gist of the method: as §2
The next experiment has as its target Aurora kinase B (Homo sapiens, UniProt Q96GD4). Kind of experiment: Inhibition of recombinant aurora B.
In experiment [21] the target is Receptor-type tyrosine-protein kinase FLT3 (Homo sapiens, UniProt P36888). Kind of experiment: Inhibition of FLT3 by radiometric method.
The next experiment concerns the target T2, Aurora kinase A (Homo sapiens, UniProt O14965).
T2 sequence (O14965 whole entry): T1 sequence (whole entry)
Kind of experiment: Inhibition of recombinant aurora A.

Calls of active or inactive are those of the source. The calls are words filed in the database; no cut-off is given here.

Sequence of Tyrosine-protein kinase receptor UFO (Homo sapiens) (P30530 whole entry): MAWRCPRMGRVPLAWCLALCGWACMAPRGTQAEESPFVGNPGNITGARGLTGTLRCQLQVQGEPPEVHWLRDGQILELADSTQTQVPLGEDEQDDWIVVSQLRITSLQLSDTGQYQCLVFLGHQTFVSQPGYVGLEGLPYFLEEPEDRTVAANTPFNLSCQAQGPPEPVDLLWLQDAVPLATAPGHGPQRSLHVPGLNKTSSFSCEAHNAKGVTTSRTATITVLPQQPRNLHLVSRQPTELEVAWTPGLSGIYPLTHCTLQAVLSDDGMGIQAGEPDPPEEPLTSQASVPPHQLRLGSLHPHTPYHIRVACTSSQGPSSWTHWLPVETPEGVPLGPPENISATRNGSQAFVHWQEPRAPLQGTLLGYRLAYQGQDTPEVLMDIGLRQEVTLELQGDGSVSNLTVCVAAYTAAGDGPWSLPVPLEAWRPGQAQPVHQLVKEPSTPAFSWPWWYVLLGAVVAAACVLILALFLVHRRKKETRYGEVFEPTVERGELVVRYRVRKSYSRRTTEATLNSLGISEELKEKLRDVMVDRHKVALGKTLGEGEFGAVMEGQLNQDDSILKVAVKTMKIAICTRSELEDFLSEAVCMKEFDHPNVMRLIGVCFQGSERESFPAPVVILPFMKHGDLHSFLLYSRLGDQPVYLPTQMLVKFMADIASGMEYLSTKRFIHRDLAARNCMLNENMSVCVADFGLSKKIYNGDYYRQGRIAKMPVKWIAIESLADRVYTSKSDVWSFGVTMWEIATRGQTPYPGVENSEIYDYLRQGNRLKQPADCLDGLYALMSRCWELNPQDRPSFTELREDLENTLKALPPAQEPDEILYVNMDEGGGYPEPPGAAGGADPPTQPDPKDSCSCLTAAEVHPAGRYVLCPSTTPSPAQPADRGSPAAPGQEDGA

Turning to `CCOC(=O)CCc1c(/C=C2\C(=O)Nc3ccc(NS(=O)(=O)c4ccccc4)cc32)[nH]c2c1C(=O)CCC2`, the inhibition result in experiment [1] and in experiment [5] was “Active” in each case. Further, the residual activity in experiment [2], in experiment [3], in experiment [7], in experiment [11], in experiment [12] and in experiment [13] was less than 10% in each case. The same compound had a residual activity in [14] of less than 10%. Also, the values for the IC50 (in the experiment on HCT-116 [4]; in [15]) were 1.02 µM and more than 1 µM, respectively. Further, the inhibition is 30% in [6]; 31% in [8]; 71% in experiment [9]; 32% in experiment [10]; -1% in [16]; 10% in [17].
With `CN(C)CCCc1c(/C=C2\C(=O)Nc3ccc(NS(=O)(=O)c4ccccc4)cc32)[nH]c2c1C(=O)CCC2`, the result with HCT-116 [18] and in the experiment on HCT-116 [20] was Active. The inhibition result in experiment [1] is “Active”. For the same compound, the IC50 in the experiment with HeLa is 7.8 µM; in experiment [19], less than 1 µM; on Aurora kinase B, 0.235 µM; in [21], less than 1 µM; at Aurora kinase A, 2.19 µM; in experiment [15], less than 1 µM. Further, the residual activity in experiment [2], in [3], in experiment [7], in [11], in experiment [12] and in experiment [13] was less than 10% in each case. This compound displayed a residual activity in [14] of less than 10%. The inhibition result in [5] was “inactive”. The inhibition was -3% in experiment [6]; 46% in [9]; 32% in experiment [10]; 2% in experiment [16]; 58% in experiment [17].
